# From PubChem BioAssay
# MrgX1 ag: agonists of human MrgX1 receptor, primary screen, HEK293 cells, Fluo-4 calcium flux; Fluo-4 calcium fluorescence, agonist mode; active compounds read high; B-score at 10 µM; 0.44% of 310,000 active;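 active = calcium response B-score plate-corrected fluorescence ratio at least 3 library SD, with starting fluorescence B-score inside 5 SD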
# Target sequence (Q96LB2 whole entry, looked up): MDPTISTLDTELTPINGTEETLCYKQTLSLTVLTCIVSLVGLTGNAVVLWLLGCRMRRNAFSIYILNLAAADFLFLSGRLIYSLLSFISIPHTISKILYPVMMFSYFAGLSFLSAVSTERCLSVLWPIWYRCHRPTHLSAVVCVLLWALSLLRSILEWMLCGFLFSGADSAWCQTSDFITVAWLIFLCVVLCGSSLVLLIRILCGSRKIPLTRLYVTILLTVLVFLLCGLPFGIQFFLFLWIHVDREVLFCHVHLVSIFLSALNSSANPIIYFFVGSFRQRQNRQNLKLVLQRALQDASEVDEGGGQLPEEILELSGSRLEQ
#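 Assay system: stable human MrgX1 HEK293 cell line. Quantity: 15,000 cells per well. Schedule: cells plated overnight, dye loaded 0.5 h 37 °C, 0.5 h room temperature. Detection: Fluo-4 NW calcium-flux fluorescence, kinetic read. Read-out basis: peak-minus-minimum fluorescence over baseline, converted to B scores. Control set: positive and negative control wells on each plate.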
# RGS4 block: RGS4 inhibitors, primary screen, cell-based, HEK293 M3R inducible RGS4, calcium flux | Regulator of G-protein signaling 4 (Homo sapiens), P49798 | Fluo-4 calcium flux; active compounds read high; triggered by carbachol at its EC20 | B-score at 10 µM | 0.45% of 310,000 active;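 active = B-score, a plate-corrected calcium signal, over three deviations above library mean, with baseline fluorescence within five deviations of library mean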;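 also: RGS4 expression induced by doxycycline in cells with stable M3 receptor; B-score is computed from the integrated fluorescence ratio over baseline after carbachol; higher B-score means a larger calcium signal and so more RGS4 inhibition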
# Target sequence (P49798 whole entry, looked up): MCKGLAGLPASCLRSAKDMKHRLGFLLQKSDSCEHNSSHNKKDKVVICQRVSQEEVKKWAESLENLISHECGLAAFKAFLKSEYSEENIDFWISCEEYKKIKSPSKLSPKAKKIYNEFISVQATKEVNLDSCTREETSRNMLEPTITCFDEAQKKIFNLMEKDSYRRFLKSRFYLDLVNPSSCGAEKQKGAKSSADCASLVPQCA
# MrgX1 allo act: positive allosteric modulators of MrgX1, primary screen, HEK293 cells, Fluo-4 calcium flux; FDSS; active compounds read high; B-score at 10 µM; 0.63% of 310,000 active; AID 588675, 2011;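 active = plate-corrected calcium response at least 3 library SD above typical, normal starting fluorescence, not activating the receptor alone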;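 also: compound read alongside a low EC10 to EC30 dose of BAM8-22 agonist; peak minus trough fluorescence over baseline measured at the second addition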
# RGS4 pot: RGS4 potentiators or activators, primary screen, cell-based, HEK293 M3R inducible RGS4, calcium flux; carbachol calcium flux Fluo4; active compounds read low; B-score at 10 µM; 0.92% of 310,000 active; AID 463111, 2010;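 active = B-score of the integrated calcium signal more than 4 SD below the library mean, with starting fluorescence not abnormally high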;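 also: negative B-score means reduced calcium response which marks RGS4 activation or potentiation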
#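 Assay system: HEK293 FlpIn-TREx cells, stable M3R, doxycycline-inducible RGS4 / Probe or stimulus: carbachol, ECmax concentration / Times: overnight RGS4 induction, 30 min dye load 37 °C, 20 min compound RT / Signal: kinetic calcium fluorescence imaging with Fluo4-AM dye, 2 µM / Measure: Agonist-evoked peak-minus-minimum fluorescence over baseline, integrated ratio, B score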
# MrgX1 antag: antagonists of human MrgX1 receptor, primary screen, HEK293 cells, Fluo-4 calcium flux; BAM8-22 antagonism; active compounds read low; B-score at 10 µM; 1.3% of 310,000 active;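 active = calcium-response B-score plate-corrected more than 3 library SD below zero, starting fluorescence within 5 deviations, no agonist response on first addition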;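 also: peak minus trough fluorescence over baseline after final BAM8-22 challenge near maximal dose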
# RGS4 block valid: enhanced carbachol calcium response, M3R/RGS4 cells, RGS4 inhibitor project, cell-based, validation screen, HEK293 M3R/RGS4, calcium flux | shares compounds with RGS4 block | carbachol calcium Fluo-4 fluorescence; carbachol added at its EC20; 0 = buffer wells, 100 = carbachol control | calcium response, % at 10 µM | 65% of 1,700 active;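 active = duplicate-averaged calcium response above the buffer-only control mean plus 5 SD of those controls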;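 also: integrated fluorescence ratio F max minus min over baseline F0; higher response in RGS4-induced cells means RGS4 inhibition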
# M3R Ca ctr: carbachol calcium response in non-induced M3R cells, confirmation, counter-screen for RGS4 inhibitor project, cell-based, HEK293 M3R; shares compounds with RGS4 block; carbachol calcium Fluo-4; submaximal (EC20) carbachol stimulus; buffer wells 0%, carbachol control wells 100%; activity (percent), % at 10 µM; 20% of 1,900 active; AID 493000, 2010; call rule not given here;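 also: RGS4 induction absent so cells express M3R without RGS4; higher means more calcium signal and flags a non-specific hit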
# RGS4 inh ctr2: signal in non-induced cells without carbachol, RGS4 inhibitor counter-screen | shares compounds with RGS4 block | HEK293 M3R/RGS4 non-induced, Fluo-4 calcium, no carbachol; normalised: buffer wells 0%, carbachol wells 100% | calcium response (agonist-mode artifact), % at 10 µM | 22% of 1,900 active;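 active = duplicate-averaged calcium rise in uninduced cells above buffer wells' mean plus 5 SD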
# Numbers without * were called inactive; i = inactive; nt = no result shown. Shown are actives, neighbours in structure and some others; about 3.5% of the full set was active somewhere.
SMILES,MrgX1 ag,RGS4 block,MrgX1 allo act,RGS4 pot,MrgX1 antag,RGS4 block valid,M3R Ca ctr,RGS4 inh ctr2
Cc1cc(C)nc(NS(=O)(=O)c2ccc(NC(=O)c3snnc3C)cc2)n1,i,i,i,i,i,nt,nt,nt
COc1ccc(NC(=O)c2c(NC(=O)CCC(=O)O)sc3c2CCCCC3)cc1,i,i,i,i,i,i,i,i
CCSc1n[nH]c2nc3c(c(=O)n12)C1(CCCCC1)Cc1ccccc1-3,i,i,i,i,i,nt,i,i
CC1=C(C(=O)c2ccccc2)C(c2cn(-c3ccccc3)nc2-c2ccc(Cl)cc2)NC(=S)N1 (stereo not drawn),i,4.92*,i,i,i,10.5%*,i,9.0%*
CN(Cc1ccccc1)S(=O)(=O)CCNC(=O)c1ccc2c(c1)OCO2,i,i,i,i,i,nt,nt,nt
Cc1cc(N(CCO)CCO)ccc1N=Nc1cc(F)ccc1F,i,7.3*,i,i,i,17.5%*,41.0%*,i
CC(C)CC(NC(=O)C(CO)NC(=O)C1CCC(=O)N1)C(N)=O (stereo not drawn),i,i,i,i,i,nt,nt,nt
COc1ccccc1NC(=O)CCCCCN1C(=O)c2cccc([N+](=O)[O-])c2C1=O,i,i,i,i,i,nt,nt,nt
OCC1OC(n2cnc3c(NCCc4ccccc4)ncnc32)C(O)C1O (stereo not drawn),i,6.44*,i,i,i,29.0%*,67.5%*,i
CC1CC(C)CN(CCCn2c(=S)[nH]c3ccccc3c2=O)C1 (stereo not drawn),i,12.8*,i,i,i,92.0%*,77.0%*,11.0%*
CC(C)c1ccc(NS(=O)(=O)c2ccc(N3C(=O)CCC3=O)cc2)cc1,i,i,i,i,i,nt,nt,nt
COc1ccc(C(=O)c2sc(Nc3ccccc3F)nc2N)cc1,i,i,i,i,i,nt,i,i
Cc1nnc(N2C(=O)C(O)=C(C(=O)c3ccco3)C2c2ccc(C(C)C)cc2)s1 (stereo not drawn),i,i,i,i,i,nt,nt,nt
OCC1OC(n2cnc3c(NC4CCCC4)ncnc32)C(O)C1O (stereo not drawn),i,4.72*,i,i,i,41.0%*,i,312.5%*
CCNc1ccc(C(=O)OCC(=O)c2cc(C)n(Cc3ccc4c(c3)OCO4)c2C)cc1[N+](=O)[O-],i,i,i,i,i,nt,nt,nt
CCc1cccc(C)c1NC(=O)CNCc1ccccc1,i,i,i,i,i,nt,nt,nt
Cc1ccc(CNC(=O)CCn2cc(-c3ccc(C)cc3)nc2CCN)cc1,i,nt,i,nt,i,nt,nt,nt
CSc1nc2c(c(=O)[nH]c(=O)n2C)n1Cc1ccccc1Cl,i,i,i,i,i,nt,nt,nt
CC(NC(=O)CN1CCCC1)C12CC3CC(CC(C3)C1)C2 (stereo not drawn),i,i,i,i,i,nt,nt,nt
CCOc1ccc(NS(=O)(=O)c2ccc(NS(=O)(=O)c3ccc(SC)cc3)cc2)cc1,i,5.16*,i,i,-4.76*,13.0%*,32.5%*,i
CCC(=O)Oc1ccc(NC(=O)CSCc2ccccc2)cc1,i,i,i,i,i,nt,nt,nt
Cc1ccc2cccc(S(=O)(=O)N3CCCc4ccccc43)c2n1,i,i,i,i,i,nt,nt,nt
COc1ccccc1N(CC(=O)Nc1ccc2c(c1)OCCO2)S(=O)(=O)c1ccc(C)cc1,i,i,i,i,i,nt,nt,nt
CCOCCCNC1=C(Cl)C(=O)c2ccccc2C1=O,i,5.55*,i,i,i,30.0%*,i,i
Cc1cc(N2CCN(c3ccccc3Cl)CC2)n2cc(-c3ccccc3)nc2n1,i,5.95*,i,i,i,27.5%*,i,i
SMILES,MrgX1 ag,RGS4 block,MrgX1 allo act,RGS4 pot,MrgX1 antag,RGS4 block valid,M3R Ca ctr,RGS4 inh ctr2
CN(C)c1ccc(/C=N/NC(=O)CNC(=O)/C=C/c2ccco2)cc1,i,i,i,i,i,nt,nt,nt
CC(CCc1ccccc1)NCc1cccc2ccccc12 (stereo not drawn),i,i,i,i,i,nt,nt,nt
Cc1[nH]c(=O)nc(SCc2cccc(Cl)c2)c1C#N,i,i,i,i,i,nt,nt,nt
CN(CC(=O)Nc1ccc(Cl)c(C(F)(F)F)c1)C(=O)Cc1c[nH]c2ccccc12,i,5.94*,i,i,i,18.5%*,i,i
COc1ccccc1CN=C1NC(=O)C(CC(=O)Nc2ccc(OC)c(OC)c2)S1 (stereo not drawn),i,5.64*,i,i,i,8.5%*,i,i
O=C(CN1CCc2cc3c(cc2C1)OCCCO3)Nc1cccc(Br)c1,i,i,i,i,i,nt,nt,nt
COc1ccc(C2=NN(CN3C(=O)C(=O)c4ccccc43)C(c3ccc(Br)cc3)C2)cc1 (stereo not drawn),i,11.3*,i,i,i,38.5%*,42.5%*,i
S=C(Nc1ccccc1)Nc1nc2ccccc2n1CCOc1ccc(Cl)cc1,i,6.16*,i,i,i,15.5%*,34.5%*,i
OCC1OC(n2cnc3c(NC4CCCCC4)ncnc32)C(O)C1O (stereo not drawn),i,i,i,i,i,nt,47.5%*,i
CCOC(=O)[C@@H]1[C@H]2COc3cc(OC)ccc3[C@@H]2N2C(=O)N(c3cccc(Cl)c3)C(=O)[C@]12C,i,i,i,i,i,i,i,i
N#Cc1c2ccc(OCC(=O)NCc3ccco3)cc2n2ccccc12,i,i,i,i,i,nt,nt,nt
CCc1ccc(S(=O)(=O)Nc2ccc(O)c3ccccc23)cc1,i,4.7*,i,i,i,10.0%*,i,i
CCOC(=O)[C@@H]1[C@H]2COc3cc(OC)ccc3[C@@H]2N2C(=O)N(c3cccc(Cl)c3)C(=O)[C@@]12C,i,i,i,i,i,i,i,i
